Laboratory results: PubChem BioAssay
Results filed as inconclusive are left out.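 The calls were made as follows, unless noted: active = growth inhibition above 25% in both replicates, a cutoff set 3 SD above the mean; inconclusive = above 25% in only one replicate; inactive = the rest.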

Legend:
[1] = S. cerevisiae growth inhibition in permissive medium (OD615), pilot counter-assay for S. cerevisiae lifespan shortening project, permissive growth control (AID 705); conditions: OD615, 24 h, at 10 µM, hits give high values
In short: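 Timing: 24 h exposure, 30 °C / Material: Saccharomyces cerevisiae strain carrying genetically modified DeaD replicative-lifespan system / Signal: OD at 615 nm / Compound: 10 µM single dose, 0.25% DMSO / Medium: SC raffinose/galactose permissive medium / Evaluation: reduction in yeast growth (OD615)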

[2] = S. cerevisiae growth inhibition in restrictive medium, OD615, pilot screen, restrictive growth control, yeast lifespan reduction project (AID 706;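 active = growth inhibition above a set limit, 3 SD over mean compound inhibition, in both replicates, cut at about 43% in these data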;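 also: modified DeaD lifespan yeast strain shifted to restrictive glucose medium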); conditions: OD615, 48 h, at 10 µM, hits give high values
In short: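 System: Engineered S. cerevisiae DeaD strain | Detection: OD615 | Buffer or medium: CSMM-D glucose medium | Doses: 10 µM compound, 0.25% DMSO | Timing: 4 h pre-growth plus 48 h compound exposure, 30 °C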

[3] = doxorubicin toxicity protection in MRP-1 cells – H69AR cells, CellTiter-Glo, duplicate, MRP-1 activator project, pilot screen (AID 807;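 active = viability increase at or above a cutoff of the median across tested compounds plus 3 SD, cut at about 8.5% in these data, passing the limit was not always enough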;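 also: compound pretreatment 18-22 h then 72 h combined with doxorubicin; 0% = doxorubicin alone and 100% = vehicle without doxorubicin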); conditions: H69AR viability with doxorubicin, CellTiter-Glo luminescence; at 10 µM; hits give high values
[4] = viability of HCT116 without oncogenic beta-catenin – human colon tumor cells, pilot screen (AID 823;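 active = cell viability at or below a set limit in both duplicate runs, the limit being the all-compound median minus 4 SD, cut at about 23% in these data, passing the limit was not always enough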;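 also: 0% = wells killed by 20 µM Hyamine and 100% = untreated DMSO cell wells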); conditions: HCT116 beta-catenin knockout viability, CellTiter-Glo, 60 h; at 10 µM; hits give low values
[5] = viability of PTEN-null HCT116 cells – cell-based, HCT116 clonal line, CellTiter-Glo, pilot screen (AID 824;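 active = viability at or below 27.92% in each of two runs, the all-compound median minus 4 SD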;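 also: 0% = 20 µM Hyamine control and 100% = vehicle cell control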); conditions: HCT116 PTEN-deleted viability, 60 h, at 10 µM, hits give low values
[6] = RAM pathway blockade in budding yeast – dse1pr::URA3 reporter, 5-FOA selection, pilot screen (AID 869;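 active = inhibition over a set limit, the all-compound mean plus 3 SD, in both replicate runs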;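 also: 0% = DMSO wells with no growth and 100% = 10 µM 1-NA-PP1 with full growth; RAM network block rescues cells from 5-FOA so hits raise OD615 growth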); conditions: S. cerevisiae dse1pr::URA3 5-FOA growth, OD615, 2 d; at 10 µM; hits give high values; strain carries analog-sensitive mutant Cbk1 kinase
[7] = RAM signaling pathway blockade in yeast – S. cerevisiae, Pdr1DBD-CYC8 efflux-inhibited sensitized strain, primary screen (AID 1298;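 active = RAM network inhibition above 8.4% in each of two replicates, 3 SD over the compound average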;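 also: 0% = DMSO untreated cells without growth and 100% = 10 µM 1-NA-PP1 full growth; higher means more yeast growth rescued from 5-FOA killing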); conditions: S. cerevisiae cbk1-as DSE1-URA3 strain, 5-FOA growth OD615, 2 d; at 50 µM; hits give high values

CS(=O)(=O)c1ccc2nc(NC(=O)c3ccco3)sc2c1
inactive: growth inhibition [1] -16% | growth inhibition [2] -4.42% | viability increase [3] -7.64% | viability [4] 84.9% | viability [5] 81.9% | inhibition [6] 3.1% | RAM network inhibition [7] 4.15%

CCN1CCN(c2cc(C)c3cc(NC(=O)c4cnccn4)ccc3n2)CC1
inactive: growth inhibition [1] -11.2% | growth inhibition [2] 1.29% | viability increase [3] -3.82% | viability [4] 84.5% | viability [5] 89.5% | inhibition [6] -0.02% | RAM network inhibition [7] -0.42%

Cc1ccc2c(c1)N(CCCC(=O)NCCCN1CCCC1=O)C(=O)CO2
inactive: growth inhibition [1] -11.1% | growth inhibition [2] -13.3% | viability increase [3] -2.09% | viability [4] 98.2% | viability [5] 94% | inhibition [6] 1.64% | RAM network inhibition [7] 1.27%

CC1(C)C(C#N)=C(N)OC2=C1C(=O)CCC2
inactive: growth inhibition [1] -8.74% | growth inhibition [2] -5.87% | viability increase [3] -0.89% | viability [4] 96.3% | viability [5] 97.4% | inhibition [6] 2.41% | RAM network inhibition [7] 1.3%

C=CCNC(=O)C1CC(=O)N(c2ccc(Br)cc2)C1 (centres undefined)
inactive: growth inhibition [1] -16.9% | growth inhibition [2] -14.1% | viability increase [3] -1.65% | viability [4] 95.5% | viability [5] 95.3% | inhibition [6] 0.655% | RAM network inhibition [7] 0.56%

COc1ccc(S(=O)(=O)Cc2ccc(C(=O)NCc3cccnc3)o2)cc1
inactive: growth inhibition [1] -4.57% | growth inhibition [2] -10.1% | viability increase [3] -5% | viability [4] 88.2% | viability [5] 84% | inhibition [6] 1% | RAM network inhibition [7] 3.45%

CCOC(=O)c1oc2cc(O)c(CC)cc2c(=O)c1-c1ccc2c(c1)OCCO2
inactive: growth inhibition [1] -22.8% | growth inhibition [2] -16.3% | viability increase [3] -2.23% | viability [4] 101% | viability [5] 91.7% | inhibition [6] 3% | RAM network inhibition [7] 5.4%

CC(C)n1c(NCc2cc(Cl)ccc2O)nc2ccccc21
inactive: growth inhibition [1] -3.83% | growth inhibition [2] -7.78% | viability increase [3] -0.71% | viability [4] 88.8% | viability [5] 87.9% | inhibition [6] -0.06% | RAM network inhibition [7] 1.06%

CCOc1ccc(NC(=O)Nc2ccc3c(c2)N(C)C(=O)CS3)cc1
inactive: growth inhibition [1] -12% | growth inhibition [2] -33.6% | viability increase [3] -4.56% | viability [4] 98.9% | viability [5] 89.1% | inhibition [6] 4.93% | RAM network inhibition [7] 5.76%

O=C(CCC1CCCC1)c1c(O)c2ccccc2oc1=O
inactive: growth inhibition [1] 0.51% | growth inhibition [2] 13.6% | viability increase [3] -2.11% | viability [4] 69.4% | viability [5] 67.7% | inhibition [6] 0.63% | RAM network inhibition [7] -1.56%

Clc1cc(NCc2cccs2)ccc1N1CCOCC1
inactive: growth inhibition [1] -13.5% | growth inhibition [2] -6.34% | viability increase [3] -3.46% | viability [4] 78.9% | viability [5] 92% | inhibition [6] 1.17% | RAM network inhibition [7] 4.21%

O=C(NCCOC(=O)c1ccc(S(=O)(=O)N2CCOCC2)cc1)c1cccnc1
inactive: growth inhibition [1] -19.9% | growth inhibition [2] -9.85% | viability increase [3] -0.91% | viability [4] 89.8% | viability [5] 91.7% | inhibition [6] 2.44% | RAM network inhibition [7] 2.11%

CN(C)c1ccc(C2N3CC4(C)CN2CC(C)(C3)C4O)cc1 (centres undefined)
inactive: growth inhibition [1] -21.5% | growth inhibition [2] -10.9% | viability increase [3] 0.46% | viability [4] 101% | viability [5] 99% | inhibition [6] 2.33% | RAM network inhibition [7] 2.42%

Cc1ccc(C)c2[nH]c(=O)c(CCNC(=O)C(C)C)cc12
inactive: growth inhibition [1] -14.5% | growth inhibition [2] -18.6% | viability increase [3] -0.31% | viability [4] 102% | viability [5] 104% | inhibition [6] 1.83% | RAM network inhibition [7] 2.82%

CN(c1ccc(C(=O)O)cc1)S(=O)(=O)c1ccccc1
inactive: growth inhibition [1] 0.21% | growth inhibition [2] 5.12% | viability increase [3] -1.24% | viability [4] 99.5% | viability [5] 92.5% | inhibition [6] 1.14% | RAM network inhibition [7] 1.5%

CCOC(=O)c1c(N)sc(C(N)=O)c1C
inactive: growth inhibition [1] -17.3% | growth inhibition [2] -8.77% | viability increase [3] -1.19% | viability [4] 95.3% | viability [5] 97.3% | inhibition [6] 1.25% | RAM network inhibition [7] 0.78%

O=C(NCCN1CCN(C(=O)Nc2ccccc2)CC1)Nc1ccccc1
inactive: growth inhibition [1] -18.1% | growth inhibition [2] -32.9% | viability increase [3] -0.62% | viability [4] 107% | viability [5] 94.8% | inhibition [6] 1.63% | RAM network inhibition [7] 3%

COC(=O)c1cc(OC)c(OC)cc1-n1cnc2cc(OC)c(OC)cc2c1=O
inactive: growth inhibition [1] -8.81% | growth inhibition [2] -0.615% | viability increase [3] -0.58% | viability [4] 97.4% | viability [5] 105% | inhibition [6] 0.665% | RAM network inhibition [7] 0.92%

O=S(=O)(NCc1csc(-c2cccnc2)n1)c1cccs1
inactive: growth inhibition [1] 5.38% | growth inhibition [2] -1.74% | viability increase [3] -0.79% | viability [4] 98% | viability [5] 90% | inhibition [6] 1.69% | RAM network inhibition [7] 1.3%

N#CC1(c2ccccc2)CCCN1C(=O)c1ccco1 (centres undefined)
inactive: growth inhibition [1] -3.57% | growth inhibition [2] 3.69% | viability increase [3] -1.54% | viability [4] 104% | viability [5] 101% | inhibition [6] 2.25% | RAM network inhibition [7] 3.1%

Cc1ccc2oc(=O)c3cnn(CC(=O)NC4CCC(C)CC4)c3c2c1 (centres undefined)
inactive: growth inhibition [1] -14.1% | growth inhibition [2] -15.1% | viability increase [3] 0.16% | viability [4] 94.4% | viability [5] 86% | inhibition [6] 1.02% | RAM network inhibition [7] 2.93%

O=C(CN1CCN(C2CCCCC2)CC1)Nc1ccccc1N1CCCCC1
inactive: growth inhibition [1] -12.3% | growth inhibition [2] -31.2% | viability increase [3] -4.35% | viability [4] 71.5% | viability [5] 77.7% | inhibition [6] 0.16% | RAM network inhibition [7] 5.95%

CCCn1c(CN2CCCCC2C)nc2c1c(=O)n(C)c(=O)n2C (centres undefined)
inactive: growth inhibition [1] -7.96% | growth inhibition [2] -3.75% | viability increase [3] -0.39% | viability [4] 88.7% | viability [5] 83.9% | inhibition [6] 1.64% | RAM network inhibition [7] 8.45%

CCCOc1ccc(N2C(=O)CC(N3CCN(c4ccccc4F)CC3)C2=O)cc1 (centres undefined)
inactive: growth inhibition [1] -0.95% | growth inhibition [2] -3.87% | viability increase [3] 1.4% | viability [4] 94.7% | viability [5] 96.4% | inhibition [6] 0.125% | RAM network inhibition [7] 7.05%

CCOC(=O)CSc1nc2sc(C(=O)O)c(C)c2c(=O)[nH]1
inactive: growth inhibition [1] 0.2% | growth inhibition [2] -4.45% | viability increase [3] -1.82% | viability [4] 102% | viability [5] 103% | inhibition [6] 1.92% | RAM network inhibition [7] 3.85%

CCC(C)Sc1nnc(Cc2cc(=O)[nH]c(=O)[nH]2)n1-c1ccc(OC)cc1 (centres undefined)
inactive: growth inhibition [1] 5.64% | growth inhibition [2] -6.83% | viability increase [3] -0.09% | viability [4] 104% | viability [5] 102% | inhibition [6] 0.295% | RAM network inhibition [7] 2.22%

CCOC(=O)CSc1nc(N)nc(C)c1Br
inactive: growth inhibition [1] -0.46% | growth inhibition [2] -3.4% | viability increase [3] -2.62% | viability [4] 103% | viability [5] 104% | inhibition [6] 0.49% | RAM network inhibition [7] 0.51%
